The source made the active and inactive calls. No cut-off for these calls is given here.
What was measured:
[1] = Antiproliferative activity against mouse KLN205 cells after 5 days by SRB assay; type: functional, cell-based; details: 120 h
Procedure, shortened: (§1)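 Adherent cells were exposed for 5 days to four concentrations (0.54, 1.8, 6, 20 µM), each point in triplicate. Cells were fixed in cold 10% TCA, stained with 0.4% SRB in 1% acetic acid and solubilized in 10 mM Tris pH 10, then A490 was read. Time-zero plates were included. IC50 is 50% growth inhibition from 100×(T−T0)/(C−T0).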

[2] = Antiproliferative activity against human CRL2813 cells after 5 days by SRB assay; type: functional, cell-based; details: CRL2813, 120 h; procedure, shortened: as §1
[3] = Antiproliferative activity against human CRL2351 cells after 5 days by SRB assay; type: functional, cell-based; details: 120 h; procedure, shortened: as §1
[4] = target: Eukaryotic translation initiation factor 2-alpha kinase 1 (Homo sapiens) (UniProt Q9BQI3); test: Activation of EIF2alpha kinase in human CRL2351 cells assessed as reduction in eIF2-GTP-initiator methionine tRNA ternary complex measuring increase in firefly/renilla luciferase ratio at 2.5 to 20 uM after 16 hrs by dual luciferase reporter gene assay relative to control; type: cell-based
Procedure, shortened: (§2)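 CRL-2351 cells (10^4 per well) were transiently transfected one day after seeding with the bidirectional pBISA-DL(ATF-4) firefly/renilla luciferase plasmid (Lipofectamine 2000). After 16 h compound exposure, lysates were read by Dual-Glo luciferase. F/R ratio was normalized to DMSO vehicle (F/R = 1). Runs were dose-response with at least four points, in triplicate.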

[5] = target: Eukaryotic translation initiation factor 2-alpha kinase 1 (Mus musculus) (UniProt Q9Z2R9); test: Activation of EIF2alpha kinase in mouse KLN205 cells assessed as reduction in eIF2-GTP-initiator methionine tRNA ternary complex measuring increase in firefly/renilla luciferase ratio at 2.5 to 80 uM after 16 hrs by dual luciferase reporter gene assay relative to control; type: cell-based
Procedure, shortened: (§3)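 KLN-205 cells were stably transfected with the bidirectional pBISA-DL(ATF-4) firefly/renilla luciferase reporter: 10^5 cells were seeded per 60-mm dish, transfected the next day and selected with antibiotics. After 16 h compound exposure, lysates were read by Dual-Glo luciferase. F/R ratio was normalized to DMSO vehicle (F/R = 1).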

[6] = target: Eukaryotic translation initiation factor 2-alpha kinase 1 (Mus musculus) (UniProt Q9Z2R9); test: Activation of EIF2alpha kinase in mouse KLN205 cells assessed as CHOP mRNA expression at 20 uM after 5 hrs by PCR analysis; type: cell-based
[7] = target: Eukaryotic translation initiation factor 2-alpha kinase 1 (Homo sapiens) (UniProt Q9BQI3); test: Activation of EIF2alpha kinase in human CRL2351 cells assessed as reduction in eIF2-GTP-initiator methionine tRNA ternary complex measuring increase in firefly/renilla luciferase ratio at 2.5 to 80 uM after 16 hrs by dual luciferase reporter gene assay relative to control; type: cell-based; procedure, shortened: as §2
[8] = target: Eukaryotic translation initiation factor 2-alpha kinase 1 (Homo sapiens) (UniProt Q9BQI3); test: Activation of EIF2alpha kinase in human CRL2351 cells assessed as CHOP protein expression at 5 uM […] by Western blot analysis; type: cell-based
Procedure, shortened: (§4)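 Cells were grown to 70% confluency in serum-containing medium without antibiotics, then treated (KLN at 20 µM, CRL-2351 at 5 µM) for 6 h. They were washed in cold PBS and lysed on ice for 1 h. Protein was measured by BCA. SDS-PAGE immunoblots were probed for phospho-Ser51 eIF2α, total eIF2α, CHOP and β-actin.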

[9] = target: Eukaryotic translation initiation factor 2-alpha kinase 1 (Mus musculus) (UniProt Q9Z2R9); test: Activation of EIF2alpha kinase in mouse KLN205 cells assessed as phosphorylation of eIF2alpha at 20 uM […] by Western blot analysis; type: cell-based; procedure, shortened: as §4
[10] = target: Eukaryotic translation initiation factor 2-alpha kinase 1 (Mus musculus) (UniProt Q9Z2R9); test: Activation of EIF2alpha kinase in mouse KLN205 cells assessed as CHOP protein expression at 20 uM after […] by Western blot analysis; type: cell-based; procedure, shortened: as §4
[11] = target: Eukaryotic translation initiation factor 2-alpha kinase 1 (Homo sapiens) (UniProt Q9BQI3); test: Activation of EIF2alpha kinase in human CRL2351 cells assessed as phosphorylation of eIF2alpha at 5 uM […] by Western blot analysis; type: cell-based; procedure, shortened: as §4
[12] = target: Eukaryotic translation initiation factor 2-alpha kinase 1 (Homo sapiens) (UniProt Q9BQI3); test: Activation of EIF2alpha kinase in human CRL2351 cells assessed as CHOP mRNA expression at 5 uM after 5 hrs by PCR analysis; type: cell-based
[13] = target: Eukaryotic translation initiation factor 2-alpha kinase 1 (Homo sapiens) (UniProt Q9BQI3); test: Activation of EIF2alpha kinase in human CRL2351 cells assessed as reduction in eIF2-GTP-initiator methionine tRNA ternary complex measuring increase in firefly/renilla luciferase ratio at 5 uM after 16 hrs by dual luciferase reporter gene assay relative to control; type: cell-based; procedure, shortened: as §2
[14] = target: Eukaryotic translation initiation factor 2-alpha kinase 1 (Homo sapiens) (UniProt Q9BQI3); test: Activation of EIF2alpha kinase in human CRL2351 cells assessed as reduction in eIF2-GTP-initiator methionine tRNA ternary complex measuring increase in firefly/renilla luciferase ratio at 10 uM after 16 hrs by dual luciferase reporter gene assay relative to control; type: cell-based; procedure, shortened: as §2
[15] = target: Eukaryotic translation initiation factor 2-alpha kinase 1 (Homo sapiens) (UniProt Q9BQI3); test: Activation of EIF2alpha kinase in human CRL2351 cells assessed as reduction in eIF2-GTP-initiator methionine tRNA ternary complex measuring increase in firefly/renilla luciferase ratio at 40 uM after 16 hrs by dual luciferase reporter gene assay relative to control; type: cell-based; procedure, shortened: as §2
[16] = target: Eukaryotic translation initiation factor 2-alpha kinase 1 (Mus musculus) (UniProt Q9Z2R9); test: Activation of EIF2alpha kinase in mouse KLN205 cells assessed as reduction in eIF2-GTP-initiator methionine tRNA ternary complex measuring increase in firefly/renilla luciferase ratio at 5 uM after 16 hrs by dual luciferase reporter gene assay relative to control; type: cell-based; procedure, shortened: as §3
[17] = Aqueous solubility of compound; type: physicochemical; details: buffer
[18] = target: Eukaryotic translation initiation factor 2-alpha kinase 1 (Homo sapiens) (UniProt Q9BQI3); test: Activation of EIF2alpha kinase in human CRL2351 cells assessed as reduction in eIF2-GTP-initiator methionine tRNA ternary complex measuring increase in firefly/renilla luciferase ratio at 2.5 uM after 16 hrs by dual luciferase reporter gene assay relative to control; type: cell-based; procedure, shortened: as §2
[19] = target: Eukaryotic translation initiation factor 2-alpha kinase 1 (Mus musculus) (UniProt Q9Z2R9); test: Activation of EIF2alpha kinase in mouse KLN205 cells assessed as reduction in eIF2-GTP-initiator methionine tRNA ternary complex measuring increase in firefly/renilla luciferase ratio at 20 uM after 16 hrs by dual luciferase reporter gene assay relative to control; type: cell-based; procedure, shortened: as §3
[20] = target: Eukaryotic translation initiation factor 2-alpha kinase 1 (Homo sapiens) (UniProt Q9BQI3); test: Activation of EIF2alpha kinase in human CRL2351 cells assessed as reduction in eIF2-GTP-initiator methionine tRNA ternary complex measuring increase in firefly/renilla luciferase ratio at 20 uM after 16 hrs by dual luciferase reporter gene assay relative to control; type: cell-based; procedure, shortened: as §2

Eukaryotic translation initiation factor 2-alpha kinase 1 (Homo sapiens), sequence (Q9BQI3 whole entry): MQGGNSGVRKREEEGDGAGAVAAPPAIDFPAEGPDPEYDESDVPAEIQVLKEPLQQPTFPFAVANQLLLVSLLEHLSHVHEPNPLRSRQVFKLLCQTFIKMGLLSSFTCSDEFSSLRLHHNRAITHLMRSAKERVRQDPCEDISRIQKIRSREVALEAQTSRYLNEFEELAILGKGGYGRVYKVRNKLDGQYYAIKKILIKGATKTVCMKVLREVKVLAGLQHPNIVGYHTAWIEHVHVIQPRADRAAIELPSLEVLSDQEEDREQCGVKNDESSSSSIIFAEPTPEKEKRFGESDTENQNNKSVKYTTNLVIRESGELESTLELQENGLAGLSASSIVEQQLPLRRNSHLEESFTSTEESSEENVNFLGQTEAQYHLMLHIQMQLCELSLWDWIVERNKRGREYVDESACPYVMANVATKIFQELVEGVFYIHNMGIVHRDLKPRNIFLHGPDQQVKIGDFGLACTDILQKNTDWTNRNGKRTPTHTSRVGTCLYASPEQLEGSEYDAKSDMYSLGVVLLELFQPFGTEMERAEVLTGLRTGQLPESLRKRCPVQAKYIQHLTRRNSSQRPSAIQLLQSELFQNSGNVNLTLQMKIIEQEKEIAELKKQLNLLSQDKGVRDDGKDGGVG
Eukaryotic translation initiation factor 2-alpha kinase 1 (Mus musculus), sequence (Q9Z2R9 whole entry): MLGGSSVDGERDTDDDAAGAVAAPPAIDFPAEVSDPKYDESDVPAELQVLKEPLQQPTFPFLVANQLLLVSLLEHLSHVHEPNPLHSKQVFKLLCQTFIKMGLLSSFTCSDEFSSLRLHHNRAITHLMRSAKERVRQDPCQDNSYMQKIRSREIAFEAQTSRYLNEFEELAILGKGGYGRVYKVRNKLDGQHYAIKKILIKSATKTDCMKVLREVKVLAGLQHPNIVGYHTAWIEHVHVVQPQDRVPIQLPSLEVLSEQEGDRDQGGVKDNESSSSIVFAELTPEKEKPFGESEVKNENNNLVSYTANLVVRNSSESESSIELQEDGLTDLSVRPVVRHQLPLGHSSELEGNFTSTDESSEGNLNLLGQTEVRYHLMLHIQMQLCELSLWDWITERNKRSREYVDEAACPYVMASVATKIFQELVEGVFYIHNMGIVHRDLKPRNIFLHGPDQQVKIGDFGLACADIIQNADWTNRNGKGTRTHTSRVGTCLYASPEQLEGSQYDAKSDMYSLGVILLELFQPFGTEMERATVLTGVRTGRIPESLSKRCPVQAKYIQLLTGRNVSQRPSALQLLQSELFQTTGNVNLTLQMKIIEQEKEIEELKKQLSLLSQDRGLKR

Cc1ccc(NC(=O)Nc2ccc(Cl)c(Cl)c2)cc1OCCN1CCOCC1
IC50 [1]: > 20000 nM
IC50 [2]: 12000 nM
IC50 [3]: 2400 nM
Activity [4]: Active

O=C(Nc1ccc(Cl)c(C(F)(F)F)c1)Nc1ncccc1O
Activity [5]: Active
Activity [6]: Active
IC50 [1]: 15400 nM
IC50 [2]: 600 nM
IC50 [3]: 800 nM
Activity [7]: Active
Activity [8]: Active
Activity [9]: Active
Activity [10]: Active
Activity [11]: Active
Activity [12]: Active

COc1cc(NC(=O)Nc2ccc(Cl)c(C(F)(F)F)c2)ccc1C
Ratio [13]: 8
IC50 [1]: 18600 nM
IC50 [2]: 2800 nM
IC50 [3]: 2300 nM

Cc1ccc(NC(=O)Nc2cc(C(F)(F)F)cc(C(F)(F)F)c2)cc1OCCN1CCNCC1
IC50 [1]: > 20000 nM
IC50 [2]: 3200 nM
IC50 [3]: 4200 nM
Ratio [14]: 9

O=C(Nc1ccc(Cl)c(Cl)c1)Nc1ncccc1O
Ratio [15]: 12
IC50 [1]: > 20000 nM
IC50 [2]: 1600 nM
IC50 [3]: 1400 nM

Cc1ccc(NC(=O)Nc2cc(C(F)(F)F)cc(C(F)(F)F)c2)cc1O
IC50 [1]: 15700 nM
IC50 [2]: 1200 nM
IC50 [3]: 2800 nM

Cc1ccc(NC(=O)Nc2ccc(Cl)c(C(F)(F)F)c2)cc1OCCN(C)C
IC50 [1]: 13600 nM
IC50 [2]: 2300 nM
IC50 [3]: 2400 nM

COc1cc(NC(=O)Nc2cc(C(F)(F)F)cc(C(F)(F)F)c2)ccc1C
Activity [6]: Active
Ratio [13]: 9
IC50 [1]: 6600 nM
IC50 [2]: 500 nM
IC50 [3]: 1800 nM
Activity [8]: Active
Activity [9]: Active
Activity [10]: Active
Activity [11]: Active
Activity [16]: Active
Activity [12]: Active

Cc1ccc(NC(=O)Nc2ccc(Cl)c(Cl)c2)cc1OCCN(C)C
IC50 [1]: 14700 nM
IC50 [2]: 5800 nM
IC50 [3]: 4100 nM
Activity [4]: Active

Cc1ccc(NC(=O)Nc2ccc(Cl)c(Cl)c2)cc1OCCN1CCNCC1
IC50 [1]: > 20000 nM
IC50 [2]: 5200 nM
IC50 [3]: 5000 nM
Activity [4]: Active

Cc1ccc(NC(=O)Nc2ccc(Cl)c(C(F)(F)F)c2)cc1OCCN1CCNCC1
IC50 [1]: > 20000 nM
IC50 [2]: 2500 nM
IC50 [3]: 1800 nM

Cc1ccc(NC(=O)Nc2cc(C(F)(F)F)cc(C(F)(F)F)c2)cc1OCCN(C)C
IC50 [1]: 8900 nM
IC50 [2]: 7600 nM
IC50 [3]: 2400 nM
Ratio [14]: 9

Cc1ccc(NC(=O)Nc2cc(C(F)(F)F)cc(C(F)(F)F)c2)cc1OCCN1CCOCC1
IC50 [1]: 18800 nM
IC50 [2]: 800 nM
IC50 [3]: 2300 nM
Ratio [14]: 10

O=C(Nc1ccc(Cl)c(C(F)(F)F)c1)Nc1ccc(Cl)c(C(F)(F)F)c1
solubility [17]: Insoluble
Ratio [18]: 11
IC50 [1]: 1300 nM
IC50 [2]: 1800 nM
IC50 [3]: 2400 nM

O=C(Nc1ccc(Cl)c(Cl)c1)Nc1ccc(Cl)c(Cl)c1
solubility [17]: Insoluble
Ratio [13]: 11
IC50 [1]: > 20000 nM
IC50 [2]: 1000 nM
IC50 [3]: 2400 nM

Cc1ccc(NC(=O)Nc2ccc(Cl)c(C(F)(F)F)c2)cc1OCCN1CCOCC1
IC50 [1]: > 20000 nM
IC50 [2]: 1100 nM
IC50 [3]: 2600 nM

O=C(Nc1cc(C(F)(F)F)cc(C(F)(F)F)c1)Nc1cc(C(F)(F)F)cc(C(F)(F)F)c1
Activity [6]: Active
solubility [17]: Insoluble
Ratio [18]: 11
IC50 [1]: 4200 nM
IC50 [2]: 300 nM
IC50 [3]: 1800 nM
Activity [8]: Active
Activity [9]: Active
Activity [10]: Active
Activity [11]: Active
Activity [19]: Active
Activity [12]: Active

Cc1ccc(NC(=O)Nc2ccc(Cl)c(Cl)c2)cc1O
Ratio [20]: 11
IC50 [1]: > 20000 nM
IC50 [2]: 2300 nM
IC50 [3]: 7500 nM

Cc1ccc(NC(=O)Nc2ccc(Cl)c(C(F)(F)F)c2)cc1O
IC50 [1]: > 20000 nM
IC50 [2]: 1600 nM
IC50 [3]: 9500 nM
Ratio [14]: 11

O=C(Nc1cc(C(F)(F)F)cc(C(F)(F)F)c1)Nc1ncccc1O
IC50 [1]: 14800 nM
IC50 [2]: 600 nM
IC50 [3]: 700 nM

COc1cc(NC(=O)Nc2ccc(Cl)c(Cl)c2)ccc1C
Activity [6]: inactive
Ratio [13]: < 2
IC50 [1]: > 20000 nM
IC50 [2]: 500 nM
IC50 [3]: 800 nM
Activity [8]: inactive
Activity [4]: inactive
Activity [9]: inactive
Activity [10]: inactive
Activity [11]: inactive
Activity [12]: inactive

— ChEMBL document CHEMBL1938338, “In vitro inhibition of translation initiation by N,N'-diarylureas--potential anti-cancer agents” (Bioorg Med Chem Lett, 2012)
